Data as given in the array DNA melting data of Ke et al. (doi:10.1101/2024.01.08.574731).

Experiments:
[1] = folding enthalpy; higher = less favourable; fluorescence melt of hairpins on a sequencing array, two-state fit; settings: sodium 0.088 M
Summary of the method: (§1)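 Folding enthalpy and melting temperature come from bootstrapped two-state fits to Cy3 fluorescence of library hairpins carrying annealed Cy3 and quencher oligos on a sequenced MiSeq flow cell. Imaging was done in 50 mM Na-HEPES pH 8.0, 25 mM NaCl, stepping by 2.5 °C up to 60 °C, and signals were normalised to pre-quench Cy3 and to control constructs. Results of four replicates were combined by inverse variance, and fitted temperatures were raised by 9.35 °C to match UV melts.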

[2] = melting temperature; fluorescence melt of hairpins on a sequencing array, two-state fit, raised by 9.35 °C to match UV melts; settings: sodium 0.088 M
Summary of the method: as §1

Sequence | folding enthalpy [1] [kcal/mol] | Tm [2] [°C]
GCTCAGCGAAAGCAGGGC ((.(.((....)).).)) | -19 | 51.9
CGCGCGGAAACGCTAGCG ((((((....)))..))) | -31 | 55.6
GATGCCGAAAGGCGGATC ((((((....)))..))) | -10.5 | 40.5
GCACACCGAAAGGTTGC (((.(((....)))))) | -28.6 | 53.6
GATCGATTCATCGATC ((((((....)))))) | -39.9 | 59.3
GATTCCGAAAGGAGAATC ((((((....)))..))) | -17.4 | 32.7
GTGTGCGAAAGCAACCAC ((((((....)))..))) | -14.3 | 38.8
GGGATCGAAAGATGACCC ((((((....)))..))) | -27.8 | 33.6
GCTTAACGAAAGTTGAGC (((.(((....))).))) | -38.9 | 52.4
GTGATACGAAAGTAGCAC (((.(((....))).))) | -48.7 | 58.6
AACCAGAAATGGTT (((((....))))) | -14.8 | 40.2
GTACTGGGAAACCGGTAC ((((.((....)).)))) | -35.3 | 50.1
GTACCCGGAAACGGGCAC ((.((((....)))).)) | -18.7 | 50
GAGCTCGGAAACGGGTTC ((.(.((....)).).)) | -14.2 | 42.3
GTACAGGGAAACCTGTAC (((((((....))))))) | -40.3 | 59.4
CGTGTACGGAAACGTACG (((..(((....)))))) | -8.98 | 46
GGACCACGAAAGTGTTCC (((.(((....))).))) | -24.8 | 49.4
GTGGCATCGAAAGATCAC (((..(((....)))))) | -12.8 | 34.2
GCTGTGCGAAAGCGAAGC (((..((....))..))) | -17.9 | 52.6
GATCCGGCTGCGGATC ((((((....)))))) | -38.4 | 61
GCGTGGGAACGC ((((....)))) | -20.4 | 66.7
GAACACGAAAGTGTTTTC ((((((....)))..))) | -15.1 | 49
GATCTATAGCTAGATC ((((((....)))))) | -28.7 | 36.5

Sequence | folding enthalpy [1] [kcal/mol] | Tm [2] [°C]
GGACGAGGAAACCCGTCC (((((.(....).))))) | -39.1 | 54.2
GAACCCGGAAACAGGTTC (((((.(....).))))) | -25.9 | 40
GCCTTGCGAAAGCCTGGC (((..((....))..))) | -18.7 | 53.9
GCTTACCGAAAGGTGAGC (((.(((....))).))) | -40.5 | 58.6
GCACATGGAAACATATGC (((.(((....))).))) | -26 | 36
GCTTTGACGAAAGTCAGC (((..(((....)))))) | -12 | 33.2
GTATCGCCGAAAGGCTAC (((..(((....)))))) | -6.58 | 32.9
GTCTGCGGAAACGCAAAC ((.((((....)))).)) | -15.2 | 38
GTAGGGCGAAAGCCTAC (((.(((....)))))) | -14.1 | 51.8
GTACTAGCGAAAGCTTAC (((..(((....)))))) | -9.73 | 28.2
GAGCTGGAAACAGCTC ((((((....)))))) | -26 | 67.6
GATCTCCTCAGAGATC ((((((....)))))) | -37.7 | 55.9
GATTGAGGAAACTCAATC (((((((....))))))) | -52.3 | 53.6
GCCATTCCGAAAGGAGGC (((..(((....)))))) | -18.4 | 44.2
CGTGCGGAAACGCGGACG ((((((....)))..))) | -19.2 | 47
GATCATGGAAACGTGATC (((((.(....).))))) | -31.7 | 46.5
GCCGAGCGAAAGCCAGGC (((..((....))..))) | -24 | 62.7
GCCGAGCGAAAGCTCCGC ((.((((....)))).)) | -18 | 55.7
GGTGTGAAAACACC (((((....))))) | -30.9 | 57.3
GATCGAGAATTCGATC ((((((....)))))) | -39.7 | 57.4
GCGCGAGCGAAAGCTCGC (((..(((....)))))) | -6.17 | 69.1
GTCCGCCGAAAGGCGAC (((.(((....)))))) | -9.54 | 52.5
GCTATGACGAAAGTCAGC (((..(((....)))))) | -13.2 | 42

Sequence | folding enthalpy [1] [kcal/mol] | Tm [2] [°C]
GGGATAGGAAACCATCCC (((((.(....).))))) | -30.9 | 43.3
GTAGACGAAAGTCCCTAC ((((((....)))..))) | -7.5 | 19.7
GTACATGGAAACACGTAC ((((.((....)).)))) | -21.9 | 36.2
GTTGTGGGAAACCACAGC (.(((((....))))).) | -20 | 49.7
GATCGGGCATCCGATC ((((((....)))))) | -41.9 | 63.3
GGTCCCCGAAAGGGAACC (((.(((....))).))) | -37 | 53
GCCCTAGGAAACCAAGGC (((.(.(....).).))) | -12 | 28.2
GCGTACGGACGC ((((....)))) | -29.5 | 52.9
GGTGACGAAAGTCATACC ((((((....)))..))) | -13.6 | 40.7
GCTACAGCGAAAGCTAGC (((..(((....)))))) | -16.3 | 44.5
CCACGGAAACGTGG (((((....))))) | -21.2 | 69.2
GAGCAAGGAAACCTGCTC (((((.(....).))))) | -27.6 | 48.5
GTTCGTGGAAACACGAAC (((((((....))))))) | -39.4 | 65.8
GAGGACGAAAGTCGCCTC ((((((....)))..))) | -14.9 | 38.9
GGAGCCGGAAACGACTCC ((((.((....)).)))) | -55.2 | 52
GCGGCGCACCGC ((((....)))) | -14.2 | 59.7
GTCGGAGGAAACTCTGGC (.(.(((....))).).) | -28.2 | 37.2
GCCTGCGGAAACGTAGGC ((((.((....)).)))) | -28 | 58
GACCGCGGAAACACGGCC (.(((.(....).))).) | -22.2 | 37
GATCTCGCTGGAGATC ((((((....)))))) | -36.8 | 54.3
GTGTCAGGAAACTGGTAC ((..(((....)))..)) | -17.6 | 31.8
GTCGCCGAAAGGCAGGAC ((((((....)))..))) | -13.1 | 50.4
GATAGACGAAAGTCGATC (((.(((....))).))) | -25.9 | 51.2

Sequence | folding enthalpy [1] [kcal/mol] | Tm [2] [°C]
GCACAGCGAAAGCCCTGC (((..((....))..))) | -8.82 | 32.1
CTTCGGAAACGAAG (((((....))))) | -20.9 | 50.3
GTCAACGAAAGTTGAC ((((((....)))))) | -37.4 | 68.9
CGCGGAATGATCCGCG ((((((....)))))) | -39.7 | 62.5
GCATCCGAAAGGAATTGC ((((((....)))..))) | -20.2 | 36.9
GACCGCGAAAGCGTGGTC ((((((....)))..))) | -18.6 | 50.9
GATCTAAATGTAGATC ((((((....)))))) | -26.8 | 36.7
GGACGCGGAAACGCGCCC ((.((((....)))).)) | -18.6 | 61.8
GACGATGGAAACGTTGTC (((.(.(....).).))) | -22.2 | 34
GGGTTGCGAAAGCATCCC (((.(((....))).))) | -34.1 | 59.1
GCGCAGGGAAACTTGCGC (((((.(....).))))) | -43.4 | 60.2
GATCTGGCCACAGATC ((((((....)))))) | -39.6 | 59.8
GCGGAAGCCGC ((((...)))) | -15.7 | 55.8
GCGGAGGCGAAAGCCCGC (((..(((....)))))) | -21.7 | 66.6
GCCCTCGAAAGAGGCGGC ((((((....)))..))) | -19.1 | 56
GAACTCCGAAAGGATTC (((.(((....)))))) | -17 | 37.1
GCACCGGGAAACCGGTAC (.(((((....))))).) | -14.8 | 41
GATCATGGGCATGATC ((((((....)))))) | -38 | 49.6
GTATACGAAAGTAGCTAC ((((((....)))..))) | -8.67 | 24.4
GTATCCGAAAGGATTTAC ((((((....)))..))) | -12 | 30.6
GCTACACCGAAAGGTAGC (((..(((....)))))) | -22.7 | 47.1
GATCGCTCATGCGATC ((((((....)))))) | -40.2 | 67.8
GATCGTTCTGACGATC ((((((....)))))) | -44.4 | 55.5
